Experimental findings from ChEMBL document CHEMBL3108746, “Novel symmetrical ureas as modulators of protein arginine methyl transferases” (Bioorg Med Chem, 2013) are described below.

Active and inactive are the calls of the source. The calls are words filed in the database; no cut-off is given here.

The subject of assay [1] is VCaP. Kind of assay: Cytotoxicity against human VCaP cells after 7 days by Alamar blue staining method. It counts as functional, cell-based. The method in brief: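 VCaP cells seeded at 16,000 cells/well in phenol-red DMEM with 10% cFCS. After 1 day, treated with 0.1 nM R1881 plus a range of compound concentrations. Cell number read 7 days later by Alamar Blue staining on a luminometer.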
(The colour change of resazurin is a common sign of viable cells or microbes.)

The test system of a further assay is LAPC4. Nature of the assay: Cytotoxicity against human LAPC4 cells after 7 days by Alamar blue staining method. To be noted: for IC50: LAPC4, 168 h. It counts as functional, cell-based. Put shortly:
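LAPC-4 cells seeded at 4000 cells/well in medium with 2 mM L-glutamine. After 1 day, treated with 1 nM R1881 plus a range of compound concentrations. Cell number read 7 days later by Alamar Blue staining on a luminometer.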

Assay [2] concerns the target Protein arginine N-methyltransferase 5 (Homo sapiens) (UniProt O14744). Nature of the assay: Residual activity of recombinant human PRMT5 expressed in Sf9 cells using histone H4 peptide as substrate at 100 uM by chemiluminescence assay.
For assay [3] the target is unchanged. Nature of the assay: Inhibition of recombinant human PRMT5 expressed in Sf9 cells using histone H4 peptide as substrate by chemiluminescence assay. The method in brief:
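Purified recombinant human PRMT5 (Sf9-expressed) incubated 1 h with S-adenosylmethionine in 1× TBS pH 8.0 with 0.05% Tween20, on wells precoated with histone H4 peptide. Compounds came from 25 mM DMSO stocks diluted in water. Detection used a primary antibody to symmetric-dimethyl R3 of H4 (1 h), then HRP secondary and chemiluminescence. Mean of duplicates with SD.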

For assay [4], the system named is VCaP. Nature of the assay: Inhibition of PRMT1 gene expression in androgen-stimulated human VCaP cells by RT-PCR analysis. It is filed as functional, cell-based. Put shortly: (§1)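 VCaP cells treated with androgen alone or with increasing compound concentrations. Transcript levels measured by real-time PCR with gene-specific fluorogenic probes and normalized to human cyclophilin A. Values are means of independent triplicates.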

For assay [5], the target named is T1, Protein arginine N-methyltransferase 1 (Homo sapiens, UniProt Q99873). Nature of the assay: Inhibition of PRMT1-mediated TMPRSS2 gene expression in R1881-stimulated human VCaP cells by RT-PCR analysis. It counts as cell-based. Put shortly: as §1
Target sequence in this assay (Q99873 whole entry, looked up): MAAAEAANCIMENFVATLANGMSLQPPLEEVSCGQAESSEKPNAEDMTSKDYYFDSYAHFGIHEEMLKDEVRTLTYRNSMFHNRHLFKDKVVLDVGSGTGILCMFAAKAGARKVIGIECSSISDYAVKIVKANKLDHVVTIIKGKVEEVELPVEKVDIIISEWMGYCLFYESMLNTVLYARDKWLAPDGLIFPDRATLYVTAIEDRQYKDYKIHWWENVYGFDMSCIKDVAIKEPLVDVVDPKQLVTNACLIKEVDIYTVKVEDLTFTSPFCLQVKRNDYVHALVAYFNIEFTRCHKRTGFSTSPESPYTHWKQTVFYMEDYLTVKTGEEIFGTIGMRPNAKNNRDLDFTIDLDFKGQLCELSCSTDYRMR
The target in assay [6] is T1, Protein arginine N-methyltransferase 1. Kind of assay: Inhibition of PRMT1-mediated FKBP5 gene expression in R1881-stimulated human VCaP cells by RT-PCR analysis. It counts as cell-based. The method in brief:
as §1
Target sequence in this assay (Q99873 whole entry, looked up): as above

Assay [7] has the same target. Kind of assay: Inhibition of PRMT1-mediated KLK2 gene expression in R1881-stimulated human VCaP cells at 1.56 to 100 uM by RT-PCR analysis. It counts as cell-based. The method in brief:
as §1
Target sequence in this assay (Q99873 whole entry, looked up): as above

Assay [8] deals with VCaP. Kind of assay: Inhibition of AR gene expression in R1881-stimulated human VCaP cells at 1.56 to 100 uM by RT-PCR analysis. It is filed as functional, cell-based. The method in brief: as §1
Assay [9] concerns the target T1, Protein arginine N-methyltransferase 1. Nature of the assay: Inhibition of recombinant human PRMT1 expressed in Escherichia coli using histone H4 peptide as substrate by chemiluminescence assay.
Target sequence in this assay (Q99873 whole entry): as the sequence (Q99873 whole entry, looked up) above

Protein arginine N-methyltransferase 5 (Homo sapiens), sequence (O14744 whole entry): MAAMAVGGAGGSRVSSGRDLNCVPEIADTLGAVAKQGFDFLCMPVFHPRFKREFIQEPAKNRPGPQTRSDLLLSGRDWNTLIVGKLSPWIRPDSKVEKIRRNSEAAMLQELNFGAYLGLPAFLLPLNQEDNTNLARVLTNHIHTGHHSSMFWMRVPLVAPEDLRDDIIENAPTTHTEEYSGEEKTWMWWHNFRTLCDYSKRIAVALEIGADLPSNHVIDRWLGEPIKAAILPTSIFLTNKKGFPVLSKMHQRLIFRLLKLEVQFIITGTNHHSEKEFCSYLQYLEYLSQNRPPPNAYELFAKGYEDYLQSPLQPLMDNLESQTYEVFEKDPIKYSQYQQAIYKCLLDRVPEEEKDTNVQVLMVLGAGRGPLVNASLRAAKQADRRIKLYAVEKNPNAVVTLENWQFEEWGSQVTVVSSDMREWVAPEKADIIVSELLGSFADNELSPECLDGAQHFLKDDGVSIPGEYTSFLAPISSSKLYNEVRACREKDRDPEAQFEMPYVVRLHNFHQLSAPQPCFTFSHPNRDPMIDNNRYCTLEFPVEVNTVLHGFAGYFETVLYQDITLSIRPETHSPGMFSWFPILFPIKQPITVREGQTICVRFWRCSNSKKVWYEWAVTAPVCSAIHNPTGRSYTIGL

What is called residual activity is what remains of the control signal, in per cent. Regarding `O=C(O)/C=C/c1ccc(N2CCN(c3ccc(/C=C/C(=O)O)cc3)C2=O)cc1`, the result in the assay with VCaP [1] and in the assay on LAPC4 was inactive. The residual activity in assay [2] was determined as 35.9%.

In the case of `O=C(Nc1ccc2c(O)cc(S(=O)(=O)O)cc2c1)Nc1ccc2c(O)cc(S(=O)(=O)O)cc2c1`, the outcome in the assay on VCaP [1] and with LAPC4 was inactive.

Consider `O=C(O)/C=C/c1cccc(N2CCN(c3cccc(/C=C/C(=O)O)c3)C2=O)c1`, for which the result in the assay on VCaP [1] and in the assay with LAPC4 was inactive. Further, in assay [2], the residual activity came to 61.5%.

Regarding `O=C(NCCc1cccc(C(=O)O)c1)NCCc1cccc(C(=O)O)c1`, the result with VCaP [1] and in the assay on LAPC4 was inactive. Besides, the residual activity in [2] amounted to 15.4%. In addition, in [3], the inhibition entry is “Active”.

Consider `O=C(O)/C=C/c1cccc(NC(=O)Nc2cccc(/C=C/C(=O)O)c2)c1`, for which the outcome with VCaP [1] and in the assay with LAPC4 was inactive. Besides, the residual activity in assay [2] turned out to be 92.3%.

In general, IC50 refers to the concentration that gives 50% inhibition. In the case of `O=C(O)CCCCCNC(=O)NCCCCCC(=O)O`, the outcome in the assay with VCaP [1] and in the assay with LAPC4 was inactive. The inhibition result (with VCaP [4]; in assay [7]; in the assay on VCaP [8]) was “inactive” throughout. The inhibition entry in [5] and in [6] was “Dose-dependent effect” throughout. Besides, the IC50 in assay [9] was determined as 6.1 µM. The residual activity in assay [2] came to 46.2%.

For the compound `O=C(O)/C=C/c1cccc(N2CCN(c3cccc(/C=C/C(=O)O)n3)C2=O)n1`, the outcome in the assay with VCaP [1] and in the assay on LAPC4 was inactive. In addition, the residual activity in assay [2] amounted to 10.3%. Also, in assay [3], the inhibition result is “Active”.

As for `O=C(NCc1cccc(C(=O)O)c1)NCc1cccc(C(=O)O)c1`, the outcome with VCaP [1] and with LAPC4 was inactive. The residual activity in [2] is 56.4%.

In the case of `O=C(Nc1ccc2ccc(S(=O)(=O)Nc3ccc4c(c3)OCCO4)cc2c1)Nc1ccc2ccc(S(=O)(=O)Nc3ccc4c(c3)OCCO4)cc2c1`, the IC50 in the assay with LAPC4 is 1.5 µM. The residual activity in assay [2] is 71.8%.

For `O=C(O)/C=C/c1cccc(N2CCCN(c3cccc(/C=C/C(=O)O)n3)C2=O)n1`, the outcome in the assay with VCaP [1] and in the assay on LAPC4 was inactive. Besides, the residual activity in [2] turned out to be 48.7%.

In the case of `COc1ccc2c3c(cccc13)C(=O)N(C)C2=O`, the result in the assay with VCaP [1] and in the assay on LAPC4 was inactive. Besides, the half-maximal inhibitory concentration (IC50) in assay [9] amounted to 16.3 µM. In addition, in [2], the residual activity is 46.2%.

In the case of `O=C(O)/C=C/c1cccc(N2CCCN(c3cccc(/C=C/C(=O)O)c3)C2=O)c1`, the result with VCaP [1] and with LAPC4 was inactive. In addition, the residual activity in [2] was found to be 74.4%.

Take `O=C(Nc1ccc2ccc(S(=O)(=O)Nc3ccc(Oc4ccccc4)cc3)cc2c1)Nc1ccc2ccc(S(=O)(=O)Nc3ccc(Oc4ccccc4)cc3)cc2c1`: in the assay on LAPC4, the IC50 was 8.6 µM. In assay [2], the residual activity came out at 38.5%.

Regarding `O=C(O)/C=C/c1ccc(N2CCCN(c3ccc(/C=C/C(=O)O)cc3)C2=O)cc1`, the result in the assay with VCaP [1] and with LAPC4 was inactive. The residual activity in assay [2] is 56.4%.
